Paper PMC9989852 (Food and chemical toxicology : an international journal …, 2022)
Where two headings read alike, the source gives them in different places.

How the values were obtained:
B6C3F1 mice [1] = conditions: dermal exposure; Supplemental Table 8; ref Weatherly et al., 2021; cited from earlier work
[2] = tested on: auricular draining lymph nodes (dLNs); experiment: Draining lymph node phenotyping by flow cytometry after 28-day dermal exposure; format: in vivo, B6C3F1 mice; conditions: 0.5%, 28 days
Summary of the method: (§1)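 Female B6C3F1 mice (5/group) received 25 μl/ear daily to the dorsal ears in acetone. About 24 h after the last dose, tissues went into RPMI: both auricular dLNs, half spleen and one ear pinna. Single-cell suspensions were acquired on an LSR II, with populations gated per supplemental strategy and FMO gating controls. Results are mean ± SE, n=5, by one-way ANOVA.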

ear pinna [3] = experiment: Skin; format: in vivo, B6C3F1 mice; conditions: 0.5%, dermal, 28 days
Summary of the method: as §1

spleen = experiment: Spleen phenotyping by flow cytometry after 28-day dermal exposure; format: in vivo, B6C3F1 mice; conditions: 0.5%, 28 days
Summary of the method: as §1

liver = experiment: Liver histopathology after 28-day dermal exposure; format: in vivo, B6C3F1 mice; conditions: 0.5%, 28 days
Summary of the method: (§2)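 Female B6C3F1 mice (5/group) received 25 μl/ear on the dorsal ear surfaces daily, with acetone as vehicle. Tissues were formalin-fixed about 24 h after the last dose: liver remainder, half spleen, right kidney and half ear pinna. Sections were paraffin-embedded, cut at 5 μm and stained with H&E. A veterinary pathologist read them per STP guideline and graded 1 (minimal) to 5 (severe) by extent.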

kidney, spleen = experiment: Kidney and spleen histopathology after 28-day dermal exposure; format: in vivo, B6C3F1 mice; conditions: 0.5%, 28 days
Summary of the method: as §2

[4] = PFAS concentration in serum; format: in vivo, B6C3F1 mice; conditions: 0.5%, dermal, 28 days
Summary of the method: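 Serum came by cardiac puncture about 24 h after the final daily ear dose (25 μl/ear, acetone vehicle; female B6C3F1 mice). Samples underwent solid-phase extraction and LC/MS/MS. Short-chain analytes were quantified as linear isomer only; the legacy comparator was quantified as linear plus branched. Data are mean ± SE of 4–5 mice, one-way ANOVA with Dunnett's vs vehicle.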

[5] = PFAS concentration in pooled urine; format: in vivo, B6C3F1 mice; conditions: B6C3F1, mouse, urine, topical, 0.5 % w/v
Summary of the method: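 Urine was caught in a weigh boat as it was excreted during CO2 euthanasia, about 24 h after the final daily ear dose (25 μl/ear, acetone vehicle; female B6C3F1 mice). The 5 mice per group were pooled, with variable volume. Samples underwent solid-phase extraction and LC/MS/MS, as linear isomer for short-chain analytes and linear plus branched for the comparator. Each group gave a single value without statistics.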

B6C3F1 mice [6] = experiment: Organ weights and body weight after 28-day dermal exposure; format: in vivo; conditions: 0.5%, 28 days
B6C3F1 mice [7] = experiment: Serum chemistries after 28-day dermal exposure; format: in vivo; conditions: 28 days
Summary of the method: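 Female B6C3F1 mice received daily dorsal ear application (25 μl/ear, acetone vehicle). About 24 h after the last dose, blood was taken by cardiac puncture. Serum was separated by centrifugation and stored at −20 °C. ALKP, BUN, glucose and cholesterol were read on a Catalyst DX analyzer. Data are mean ± SE of 4–5 mice, ANOVA with Dunnett's; ALKP was also tested by linear regression (p < 0.05).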

liver (caudate) = experiment: Liver gene expression; format: in vivo, B6C3F1 mice; conditions: 0.5%, dermal, 28 days
Summary of the method: (§3)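 Dosing was daily topical to both dorsal ears (25 μl/ear, acetone vehicle) in female B6C3F1 mice. Liver caudate lobe or half ear pinna was stored in RNAlater and homogenized in RLT buffer. RNA was isolated on RNeasy columns with DNase, and 1–2 μg was reverse-transcribed. TaqMan real-time PCR was read as 2−ΔΔCT vs vehicle, normalized to β-actin. Statistics: ANOVA/Dunnett's, or Kruskal-Wallis/Dunn's for unequal variance.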

ear pinna [8] = experiment: Skin; format: in vivo, B6C3F1 mice; conditions: 0.5%, dermal, 28 days; remark: listed apart in the source
Summary of the method: as §3

skin [9] = experiment: Irritation at the site of dermal application; format: in vivo, B6C3F1 mice; conditions: 0.5%, 28 days
[10] = ref ATSDR, 2021; cited from earlier work
skin [11] = conditions: concentrations up to 2%; ref Shane et al., 2020; cited from earlier work

O=C(O)C(F)(F)C(F)(F)C(F)(F)F [PFBA, heptafluorobutyric acid]
serum cholesterol (B6C3F1 mice [1]): elevated cholesterol
serum glucose levels (B6C3F1 mice [1]): increase in glucose levels

O=C(O)C(F)(F)C(F)(F)C(F)(F)C(F)(F)C(F)(F)C(F)(F)C(F)(F)F [PFOA, perfluorooctanoic acid, reference compound]
dLN B-cells [2]: no B-cell changes
dLN CD4^+ T-cells, cell number and frequency [2]: decreased
dLN MHCII MFI on B-cells [2]: decrease
dLN eosinophil cell number [2]: decrease
total dLN cellularity [2]: neither PFOA (Supplemental Table 3) nor PFBA (Supplemental Table 9) induced changes
skin CD11b + F4/80+ DCs, frequency and cell number (ear pinna [3]): significantly decreased
skin CD11b− F4/80 DCs, frequency and cell number (ear pinna [3]): significantly decreased
skin CD11b− F/480+ DCs, frequency and cell number (ear pinna [3]): significantly decreased
skin CD45^+ cells, frequency and cell number (ear pinna [3]): significantly decreased
skin eosinophils, frequency and cell number (ear pinna [3]): significantly decreased
skin total DCs, frequency and cell number (ear pinna [3]): significantly decreased
spleen MFI of MHCII on B-cells (spleen): decrease
spleen MFI of MHCII on DCs (spleen): decrease
spleen frequency of CD4^+ T-cells (spleen): increase
spleen frequency of CD8^+ T-cells (spleen): increase
spleen frequency of CD11b + Ly6C + cells (spleen): decrease
spleen frequency of CD11b + Ly6C− cells (spleen): decrease
spleen frequency of CD11b + cells (spleen): decrease
spleen frequency of NK cells (spleen): decrease
spleen frequency of neutrophils (spleen): increase
spleen number of B-cells (spleen): significant decrease
spleen number of CD4^+ T-cells (spleen): significant decrease
spleen number of CD11b + Ly6C + cells (spleen): significant decrease
spleen number of CD11b + Ly6C− cells (spleen): significant decrease
spleen number of CD11b + cells (spleen): significant decrease
spleen number of NK cells (spleen): significant decrease
spleen number of eosinophils (spleen): significant decrease
spleen number of total DCs (spleen): significant decrease
spleen total cell number (spleen): significant decrease
liver hepatocellular hypertrophy (diffuse), marked (incidence) (liver): 5/5
spleen decreased lymphocyte cellularity, mild (incidence) (kidney, spleen): 2/5
PFAS serum concentration vs vehicle [4]: significant increase
concentration at 24 h [5]: 260 µg/mL
body weight (B6C3F1 mice [6]): significant decrease
kidney weight (% body weight), increase (B6C3F1 mice [6]): 8%
liver weight (% body weight), increase (B6C3F1 mice [6]): 120%
spleen weight (% body weight), decrease (B6C3F1 mice [6]): 41%
thymus weight (% body weight), decrease (B6C3F1 mice [6]): 71%
serum ALKP, increase (B6C3F1 mice [7]; 0.5%): 112%
serum BUN (B6C3F1 mice [7]; 0.5%): No change
serum cholesterol (B6C3F1 mice [7]; 0.5%): No change
serum glucose, decrease (B6C3F1 mice [7]; 0.5%): 44%
serum alanine aminotransferase (ALT) (B6C3F1 mice [7]; any concentration, data not shown): No change
liver Cd36 gene expression, increase (liver (caudate)): 12.2 fold
liver Ehhadh gene expression, increase (liver (caudate)): 57.7 fold
liver Lpl gene expression, increase (liver (caudate)): 13.1 fold
liver Pparδ gene expression (liver (caudate)): decrease
liver Serpine1 gene expression, increase (liver (caudate)): 10.5 fold
skin Flg gene expression (ear pinna [8]): increased
skin Pparγ gene expression (ear pinna [8]): significant decrease
skin Pparδ gene expression (ear pinna [8]): slight significant increase
skin Serpine1 gene expression (ear pinna [8]): significant increase
irritation at the site of application (skin [9]): no irritation
half-life in humans [10]: 2.1–10.1 years
signs of skin irritation (skin [11]): did not show any signs of irritation
